Reference: ChEMBL document CHEMBL3421533, “The Discovery of Orally Bioavailable Tyrosine Threonine Kinase (TTK) Inhibitors: 3-(4-(heterocyclyl)phenyl)-1H-indazole-5-carboxamides as Anticancer Agents” (J Med Chem, 2015)

How the values were obtained:
[1] = Half life in mouse liver microsomes at 1 uM by LC-MS analysis; type: ADME; settings: liver microsomes
[2] = Half life in rat liver microsomes at 1 uM by LC-MS analysis; type: ADME; settings: liver microsomes
[3] = target: T1, Dual specificity protein kinase TTK (Homo sapiens, UniProt P33981); assay: Inhibition of amino terminal GST-fused full length human TTK using His6-SUMO-TTK-N as substrate preincubated for 15 mins prior to ATP addition by indirect ELISA detection system
T1 sequence (P33981 whole entry): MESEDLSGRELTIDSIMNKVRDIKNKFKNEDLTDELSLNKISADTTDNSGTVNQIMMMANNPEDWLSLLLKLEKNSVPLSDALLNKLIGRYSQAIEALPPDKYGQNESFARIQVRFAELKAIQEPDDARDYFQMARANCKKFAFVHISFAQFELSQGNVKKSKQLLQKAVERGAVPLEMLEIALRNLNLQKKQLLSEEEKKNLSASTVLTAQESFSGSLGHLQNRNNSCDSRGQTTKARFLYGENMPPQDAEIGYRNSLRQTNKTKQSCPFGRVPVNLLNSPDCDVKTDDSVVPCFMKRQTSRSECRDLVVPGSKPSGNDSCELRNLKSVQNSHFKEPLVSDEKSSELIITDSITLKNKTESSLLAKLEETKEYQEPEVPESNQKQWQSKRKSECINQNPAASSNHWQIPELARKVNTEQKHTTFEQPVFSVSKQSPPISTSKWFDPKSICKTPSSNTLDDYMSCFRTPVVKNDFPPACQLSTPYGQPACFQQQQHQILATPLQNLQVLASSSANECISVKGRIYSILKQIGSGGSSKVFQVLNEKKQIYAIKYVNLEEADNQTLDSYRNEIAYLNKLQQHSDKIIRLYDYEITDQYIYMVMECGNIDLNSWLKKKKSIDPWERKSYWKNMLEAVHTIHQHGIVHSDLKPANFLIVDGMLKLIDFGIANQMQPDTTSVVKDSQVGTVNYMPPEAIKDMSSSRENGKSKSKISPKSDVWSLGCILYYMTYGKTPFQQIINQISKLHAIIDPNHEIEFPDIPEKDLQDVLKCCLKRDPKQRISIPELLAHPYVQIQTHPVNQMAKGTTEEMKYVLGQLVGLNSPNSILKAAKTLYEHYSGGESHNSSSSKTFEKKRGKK

[4] = AUCinfinity in athymic CD1 nude mouse at 10 mg/kg, po by LC-MS/MS analysis; type: ADME, organism-based, Plasma; parameters: time infinity, dose 10 mg/kg, route oral; settings: athymic CD1 nude, plasma
[5] = target: Aurora kinase B/Inner centromere protein (Homo sapiens, UniProt Q96GD4); assay: Inhibition of AURKB/INCENP (unknown origin) preincubated for 15 mins prior to ATP addition by FRET-based homogenous assay; type: protein-complex assay
Aurora kinase B/Inner centromere protein, sequence (Q96GD4 whole entry): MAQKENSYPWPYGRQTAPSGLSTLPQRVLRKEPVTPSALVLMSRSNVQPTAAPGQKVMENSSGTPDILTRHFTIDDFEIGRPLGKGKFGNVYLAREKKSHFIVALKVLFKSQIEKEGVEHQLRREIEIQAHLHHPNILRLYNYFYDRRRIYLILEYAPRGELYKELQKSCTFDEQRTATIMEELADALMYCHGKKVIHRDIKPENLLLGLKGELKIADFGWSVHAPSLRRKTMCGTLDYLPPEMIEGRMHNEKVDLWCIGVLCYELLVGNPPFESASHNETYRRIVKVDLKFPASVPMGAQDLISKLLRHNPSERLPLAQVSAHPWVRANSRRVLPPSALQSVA
Aurora kinase B/Inner centromere protein, sequence (Q9NQS7 whole entry, further chain): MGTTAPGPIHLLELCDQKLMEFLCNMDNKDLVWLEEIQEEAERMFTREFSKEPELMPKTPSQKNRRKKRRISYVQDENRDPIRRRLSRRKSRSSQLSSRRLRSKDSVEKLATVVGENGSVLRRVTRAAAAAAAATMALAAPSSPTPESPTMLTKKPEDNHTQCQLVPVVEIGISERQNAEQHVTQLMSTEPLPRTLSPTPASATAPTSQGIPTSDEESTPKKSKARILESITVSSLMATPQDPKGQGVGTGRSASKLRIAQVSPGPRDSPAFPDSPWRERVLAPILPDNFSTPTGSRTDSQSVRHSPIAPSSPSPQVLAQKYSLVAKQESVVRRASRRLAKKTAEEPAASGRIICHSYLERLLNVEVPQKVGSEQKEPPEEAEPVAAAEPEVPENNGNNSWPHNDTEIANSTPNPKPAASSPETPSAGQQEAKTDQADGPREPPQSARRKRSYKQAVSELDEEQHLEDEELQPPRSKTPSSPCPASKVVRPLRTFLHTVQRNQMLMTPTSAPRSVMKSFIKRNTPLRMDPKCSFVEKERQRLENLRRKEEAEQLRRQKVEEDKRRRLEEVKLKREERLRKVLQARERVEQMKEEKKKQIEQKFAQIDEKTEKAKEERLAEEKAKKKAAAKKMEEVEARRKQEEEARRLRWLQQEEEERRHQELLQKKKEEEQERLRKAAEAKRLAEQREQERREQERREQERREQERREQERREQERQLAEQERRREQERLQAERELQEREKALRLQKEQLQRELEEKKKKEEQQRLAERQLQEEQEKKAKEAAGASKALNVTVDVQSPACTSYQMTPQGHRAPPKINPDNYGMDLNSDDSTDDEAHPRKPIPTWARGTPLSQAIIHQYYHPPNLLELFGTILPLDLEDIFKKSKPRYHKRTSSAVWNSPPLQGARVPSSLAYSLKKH
How it was run: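 The enzyme was AURKB/INCENP in a FRET-based homogeneous assay run to kit specifications, with ATP at 128 μM. […] Each IC50 came from a single determination, reported with its standard fitting error.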

[6] = Cmax in athymic CD1 nude mouse at 10 mg/kg, po by LC-MS/MS analysis; type: ADME, organism-based; parameters: dose 10 mg/kg, route oral; settings: athymic CD1 nude, in vivo
Homo sapiens = organism: Homo sapiens; assay: Selectivity ratio of IC50 for AURKB/INCENP (unknown origin) to IC50 for amino terminal GST-fused full length human TTK
[7] = Cytotoxicity against human OVCAR3 cells after 5 days by sulforhodamine B assay; type: functional, OVCAR-3
MDA-MB-468 = assay: Cytotoxicity against human MDA-MB-468 cells after 5 days by sulforhodamine B assay; type: functional
How it was run: (§1)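 Cancer lines were seeded at 800–6000 cells per well according to growth rate, 24 h before compound overlay. After culture, cells were fixed in situ and stained with sulforhodamine B. GI50 values were derived by curve fitting.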

[8] = Cytotoxicity against human HCT116 cells after 5 days by sulforhodamine B assay; type: functional, HCT-116; settings: Homo sapiens, HCT-116, 120 h; how it was run: as §1
Cytochrome P450 3A4 = Cytochrome P450 3A4 (Homo sapiens, UniProt P08684); assay: Inhibition of human CYP3A4 using BFC as substrate preincubated for 10 mins followed by enzyme/substrate addition measured after 30 mins by fluorescence assay; type: ADME
Cytochrome P450 3A4, sequence (P08684 whole entry): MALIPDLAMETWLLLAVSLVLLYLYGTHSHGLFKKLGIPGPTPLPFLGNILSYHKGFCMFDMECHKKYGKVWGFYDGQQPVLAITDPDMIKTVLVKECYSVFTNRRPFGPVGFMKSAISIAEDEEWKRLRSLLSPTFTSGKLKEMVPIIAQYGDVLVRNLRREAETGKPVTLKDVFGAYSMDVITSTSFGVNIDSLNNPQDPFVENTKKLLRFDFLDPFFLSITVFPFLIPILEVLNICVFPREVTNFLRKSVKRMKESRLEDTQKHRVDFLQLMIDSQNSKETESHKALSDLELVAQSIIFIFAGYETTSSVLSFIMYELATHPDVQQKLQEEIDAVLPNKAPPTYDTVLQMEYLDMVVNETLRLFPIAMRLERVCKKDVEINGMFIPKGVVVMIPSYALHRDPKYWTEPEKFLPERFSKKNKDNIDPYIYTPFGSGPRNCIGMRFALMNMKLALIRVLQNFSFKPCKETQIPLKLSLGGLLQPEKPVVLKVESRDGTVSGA

[9] = Oral bioavailability in Sprague-Dawley rat at 5 mg/kg by LC-MS/MS analysis; type: ADME, organism-based; settings: in vivo
[10] = Clearance in Sprague-Dawley rat at 1 mg/kg, iv by LC-MS/MS analysis; type: ADME, organism-based; parameters: dose 1 mg/kg, route intravenous; settings: in vivo
[11] = AUCinfinity in Sprague-Dawley rat at 1 mg/kg, iv by LC-MS/MS analysis; type: ADME, organism-based; parameters: time infinity, dose 1 mg/kg, route intravenous; settings: plasma
[12] = AUCinfinity in Sprague-Dawley rat at 5 mg/kg, po by LC-MS/MS analysis; type: ADME, organism-based; parameters: time infinity, dose 5 mg/kg, route oral; settings: plasma
[13] = Half life in Sprague-Dawley rat at 1 mg/kg, iv by LC-MS/MS analysis; type: ADME, organism-based; parameters: dose 1 mg/kg, route intravenous; settings: in vivo
[14] = AUC in athymic CD1 nude mouse at 10 mg/kg, po by LC-MS/MS analysis; type: ADME, organism-based; parameters: dose 10 mg/kg, route oral; settings: plasma
[15] = Homo sapiens, MDA-MB-468, 120 h

Row | SMILES | half-life at 1 µM [1] [min] | half-life at 1 µM [2] [min] | IC50 [3] [nM] | AUC(0-inf) [4] [ng·h/mL] | IC50 [5] [nM] | Cmax [6] [ng/mL] | Ratio IC50 (Homo sapiens) | GI50 ([7]; Homo sapiens, OVCAR-3, 120 h) [nM] | GI50 (MDA-MB-468; [15]) [nM] | GI50 [8] [nM] | IC50 (Cytochrome P450 3A4) [nM] | bioavailability [9] [%] | clearance [10] [mL/min/kg] | AUC(0-inf) [11] [ng·h/mL] | AUC(0-inf) [12] [ng·h/mL] | half-life [13] [min] | AUC [14] [ng·h/mL] | GI50 [7] [nM] | GI50 (MDA-MB-468) [nM]
1 | O=C(N[C@H](c1ccccc1)C1CC1)c1ccc2[nH]nc(-c3ccc(N4[C@H]5CC[C@H]4CC(O)C5)cc3)c2c1 (stereo not given in full) | 47 | 35 | 2.8 | 670 | 1100 | 480 | > 100 | 120 | 70 | 22 | – | – | – | – | – | – | – | – | –
2 | O=C(N[C@H](c1ccccn1)C1CCCC1)c1ccc2[nH]nc(-c3ccc(N4C5CCC4COC5)cc3)c2c1 | – | – | – | – | 1400 | – | – | – | – | – | 930 | 39 | – | – | – | – | – | – | –
3 | O=C(N[C@H](CC1CC1)c1ccccn1)c1ccc2[nH]nc(-c3ccc(N4[C@H]5CC[C@H]4CC(O)C5)cc3)c2c1 (stereo not given in full) | > 60 | > 60 | 1.5 | 1900 | 1200 | 1200 | > 100 | – | 27 | 16 | 1300 | 19 | 57 | 290 | 270 | 22.8 | – | – | –
4 | CC(C)[C@H](NC(=O)c1ccc2[nH]nc(-c3ccc(N4[C@H]5CC[C@H]4CC(O)C5)cc3)c2c1)c1ccccc1Cl (stereo not given in full) | 34 | > 60 | 6 | 620 | > 6300 | 330 | > 100 | 7 | 21 | 9 | – | – | – | – | – | – | – | – | –
5 | O=C(N[C@@H](c1ccccn1)C1CC1)c1ccc2[nH]nc(-c3ccc(N4C5CCC4COC5)cc3)c2c1 | > 60 | > 60 | 2 | 2100 | 1200 | 1500 | – | 150 | 130 | 21 | 1400 | 75 | 71 | 240 | 890 | 24 | – | – | –
6 | NS(=O)(=O)c1cccc(-c2n[nH]c3ccc(NC(=O)C(c4ccsc4)N4CCCC4)cc23)c1 (racemic) | – | – | – | – | – | 7 | – | – | 87 | 39 | – | – | – | – | – | – | 25 | – | –
7 | O=C(N[C@H](c1ccccn1)C1CC1)c1ccc2[nH]nc(-c3ccc(N4[C@H]5CC[C@H]4CC(O)C5)cc3)c2c1 (stereo in doubt; 74) | > 60 | > 60 | 1.2 | 1600 | 530 | 1600 | – | – | – | 18 | 2100 | – | – | – | – | – | – | 20 | 16
8 | CN1CCN(c2ccc(-c3n[nH]c4ccc(NC(=O)C(c5ccsc5)N5CCCC5)cc34)cc2)CC1 (racemic) | – | – | 7.4 | – | – | 180 | – | – | 250 | 57 | – | – | – | – | – | – | 590 | – | –
9 | O=C(NC(c1ccccc1)C1CC1)c1ccc2[nH]nc(-c3ccc(N4CCOCC4)cc3)c2c1 (racemic) | – | – | 17 | – | 190 | 3900 | – | – | 330 | 86 | – | – | – | – | – | – | 13500 | – | –
10 | O=C(N[C@@H](c1ccccn1)C1CCCC1)c1ccc2[nH]nc(-c3ccc(N4[C@H]5COC[C@H]4CC(O)C5)cc3)c2c1 (stereo not given in full) | 60 | 33 | 2.2 | – | 740 | – | > 100 | 160 | 140 | 15 | 330 | – | – | – | – | – | – | – | –
11 | CC(C)CC(NC(=O)c1ccc2[nH]nc(-c3ccc(O[C@H]4C[C@H]5CC[C@@H](C4)N5C=O)cc3)c2c1)c1ccccn1 (mixture of isomers) | – | – | 3 | – | 300 | 280 | – | – | 150 | 64 | 410 | – | – | – | – | – | 660 | – | –
12 | CN1CCN(c2ccc(-c3n[nH]c4ccc(C(=O)NCC5(N6CCOCC6)CCCCC5)cc34)cc2)CC1 | – | – | 7.6 | – | 440 | 160 | – | – | 180 | 12 | – | – | – | – | – | – | 480 | – | –
13 | O=CN1[C@@H]2CC[C@H]1C[C@@H](Oc1ccc(-c3n[nH]c4ccc(C(=O)NC(c5ccsc5)C5CCC5)cc34)cc1)C2 (mixture of isomers) | – | – | 2.5 | – | 1200 | 33 | – | – | 110 | 41 | – | – | – | – | – | – | 30 | – | –
14 | O=C(N[C@H](c1ncccn1)C1CCCC1)c1ccc2[nH]nc(-c3ccc(N4[C@H]5CC[C@H]4CC(O)C5)cc3)c2c1 (stereo not given in full) | > 60 | > 60 | 1.1 | 970 | 620 | 750 | – | 20 | 14 | 1 | – | 21 | 125 | 130 | 140 | 43.8 | – | – | –
15 | O=C(Nc1ccc2[nH]nc(-c3ccc(N4CCOCC4)cc3)c2c1)C(c1ccsc1)N1CCCC1 (racemic) | – | – | 11 | – | – | 3500 | – | – | 160 | 27 | – | – | – | – | – | – | 7900 | – | –
